The values below come from ChEMBL document CHEMBL1126069, “Synthesis of high affinity fluorine-substituted ligands for the androgen receptor. Potential agents for imaging prostatic cancer by positron emission tomography” (J Med Chem, 1992).

In assay [1] the target is T1, Mineralocorticoid receptor (Rattus norvegicus) (UniProt P22199).
T1 sequence (whole entry): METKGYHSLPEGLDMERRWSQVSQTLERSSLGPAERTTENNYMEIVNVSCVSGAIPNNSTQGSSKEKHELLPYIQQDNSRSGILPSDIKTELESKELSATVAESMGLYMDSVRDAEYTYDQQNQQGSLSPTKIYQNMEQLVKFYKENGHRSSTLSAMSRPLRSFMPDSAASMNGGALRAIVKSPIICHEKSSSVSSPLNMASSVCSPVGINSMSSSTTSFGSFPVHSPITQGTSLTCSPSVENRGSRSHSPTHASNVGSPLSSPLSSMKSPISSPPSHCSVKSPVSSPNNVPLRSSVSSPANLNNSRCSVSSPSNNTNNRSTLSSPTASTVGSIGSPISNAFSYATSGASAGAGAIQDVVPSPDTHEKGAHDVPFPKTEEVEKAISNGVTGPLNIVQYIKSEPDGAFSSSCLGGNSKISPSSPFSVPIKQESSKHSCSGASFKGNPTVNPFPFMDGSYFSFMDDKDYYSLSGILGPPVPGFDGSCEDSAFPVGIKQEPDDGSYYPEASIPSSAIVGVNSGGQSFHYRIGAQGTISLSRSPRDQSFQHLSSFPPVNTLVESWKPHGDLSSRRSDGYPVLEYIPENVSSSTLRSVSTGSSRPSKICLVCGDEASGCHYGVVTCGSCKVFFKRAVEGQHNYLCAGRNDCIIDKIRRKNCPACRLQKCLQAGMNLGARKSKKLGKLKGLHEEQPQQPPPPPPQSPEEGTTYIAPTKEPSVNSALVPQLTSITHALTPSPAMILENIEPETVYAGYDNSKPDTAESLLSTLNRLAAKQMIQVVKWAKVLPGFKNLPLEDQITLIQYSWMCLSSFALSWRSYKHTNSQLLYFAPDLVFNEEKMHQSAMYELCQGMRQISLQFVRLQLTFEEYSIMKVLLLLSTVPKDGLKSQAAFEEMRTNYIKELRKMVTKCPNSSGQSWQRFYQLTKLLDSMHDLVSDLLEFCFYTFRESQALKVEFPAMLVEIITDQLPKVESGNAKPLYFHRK
In words: Displacement of [3H]aldosterone from rat Mineralocorticoid receptor. In short, it runs like this: (§1)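 Competitive radiometric binding assay giving relative binding affinities. The reference standards were R5020 for rat PgR, aldosterone for rat MR and estradiol for human SBP.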
(In general: Loss of bound radioactivity is the signal in a displacement assay; it reports binding, not function.)

Assay [2] addresses T2, Progesterone receptor (Rattus norvegicus) (UniProt Q63449).
T2 sequence (whole entry): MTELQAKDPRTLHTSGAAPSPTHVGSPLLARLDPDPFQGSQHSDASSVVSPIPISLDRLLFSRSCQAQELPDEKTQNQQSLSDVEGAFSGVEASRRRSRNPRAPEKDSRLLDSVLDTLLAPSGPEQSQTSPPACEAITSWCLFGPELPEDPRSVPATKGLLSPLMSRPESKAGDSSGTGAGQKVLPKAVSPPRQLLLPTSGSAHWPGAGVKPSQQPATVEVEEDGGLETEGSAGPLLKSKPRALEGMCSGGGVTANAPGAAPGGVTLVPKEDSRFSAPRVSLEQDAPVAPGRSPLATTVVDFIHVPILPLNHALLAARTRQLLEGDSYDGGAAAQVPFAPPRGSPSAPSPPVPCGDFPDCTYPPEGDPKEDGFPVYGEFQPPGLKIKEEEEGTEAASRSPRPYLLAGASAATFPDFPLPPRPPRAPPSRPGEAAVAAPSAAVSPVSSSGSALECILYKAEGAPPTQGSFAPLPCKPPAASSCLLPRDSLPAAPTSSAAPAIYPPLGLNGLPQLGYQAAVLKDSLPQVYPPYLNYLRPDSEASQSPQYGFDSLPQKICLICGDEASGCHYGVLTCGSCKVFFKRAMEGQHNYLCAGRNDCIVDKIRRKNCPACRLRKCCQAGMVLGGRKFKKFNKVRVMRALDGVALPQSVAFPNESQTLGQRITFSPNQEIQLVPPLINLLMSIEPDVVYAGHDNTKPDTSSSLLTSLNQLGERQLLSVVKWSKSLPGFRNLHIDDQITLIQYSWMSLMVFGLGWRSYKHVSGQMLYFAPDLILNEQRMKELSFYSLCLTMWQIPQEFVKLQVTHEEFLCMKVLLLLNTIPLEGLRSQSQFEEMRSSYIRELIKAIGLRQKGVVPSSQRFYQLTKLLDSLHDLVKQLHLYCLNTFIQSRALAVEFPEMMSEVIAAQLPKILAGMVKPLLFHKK
The assay can be described thus: Displacement of [3H]R5020 from rat progesterone receptor(PgR). In short, it runs like this: as §1

Assay [3] concerns the target T3, Sex hormone-binding globulin (Homo sapiens) (UniProt P04278).
T3 sequence (whole entry): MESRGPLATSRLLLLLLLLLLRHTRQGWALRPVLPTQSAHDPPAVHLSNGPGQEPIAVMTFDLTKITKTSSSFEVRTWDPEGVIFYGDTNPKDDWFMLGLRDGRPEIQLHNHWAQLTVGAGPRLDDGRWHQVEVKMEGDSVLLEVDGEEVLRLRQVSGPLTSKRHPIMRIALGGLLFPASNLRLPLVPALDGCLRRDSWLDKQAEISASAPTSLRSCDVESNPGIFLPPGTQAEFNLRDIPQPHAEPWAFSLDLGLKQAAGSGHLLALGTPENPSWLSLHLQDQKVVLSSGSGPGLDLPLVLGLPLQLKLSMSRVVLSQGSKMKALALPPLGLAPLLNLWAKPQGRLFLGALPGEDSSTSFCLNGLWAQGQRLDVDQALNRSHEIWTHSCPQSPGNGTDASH
The assay can be described thus: Displacement of [3H]estradiol from human Sex steroid binding protein (SBP). The gist of the method: as §1

Assay [4] is filed under the species Rattus norvegicus. The assay can be described thus: Relative affinity for rat androgen receptor(AR) and mineralocorticoid receptor(MR). In short, it runs like this: (§2)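 Each ratio is AR relative binding affinity divided by the RBA for PgR, MR or SBP. The AR source was ventral prostate cytosol from mature male Holtzman rats orchidectomized 24 h before. Cytosol was preincubated with triamcinolone acetonide to block PgR and corticosteroid receptors. [3H]R1881 served as tracer, incubated 18 h at 0 °C. Free ligand was removed with dextran-coated charcoal, 15 min at 0 °C. AR RBA is on a percent scale versus R1881.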

The nature of assay [5]: Relative affinity for rat androgen receptor(AR) and human Sex steroid binding protein (SBP). In short, it runs like this:
as §2

For assay [6], the species on record is Rattus norvegicus. In words: Relative affinity for rat androgen receptor(AR) and progesterone receptor(PgR). In short, it runs like this: as §2

Each structure is given as a SMILES string.

Take `C[C@]12CC[C@H]3[C@@H](CCC4=CC(=O)CC[C@@]43C)[C@@H]1CC[C@@H]2O`: the relative binding affinity (RBA) in assay [1] was 4.19; in assay [2], 0.09; in assay [3], 417.

`C[C@@H]1CC2=CC(=O)CC[C@@H]2C2CC[C@@]3(C)C(CC[C@@]3(O)CF)C21` (some centres not stated): the relative binding affinity (RBA) in assay [1] was 0.86; in assay [2] it was 10.3; in assay [3] it was 3. In addition, the RBA ratio in assay [4] turned out to be 61.9; in assay [5], 17.7; in assay [6] it was 5.2.

As to `C[C@@H]1CC2=CC(=O)CC[C@@H]2C2CC[C@@]3(C)C(CC[C@]3(C)O)C21` (some centres not stated), the relative binding affinity (RBA) in assay [1] was 5.7; in assay [2], 20.4; in assay [3] it was 19. Moreover, the results for the RBA ratio in assay [4], in assay [5] and in assay [6] were 20.7, 6.2 and 5.8, respectively.

For the molecule `C[C@@H]1CC2=CC(=O)CC[C@@H]2C2CC[C@@]3(C)C(C[C@H](F)[C@@H]3O)C21` (some centres not stated), the relative binding affinity (RBA) in assay [1] was determined as 0.05; in assay [2] it was 1.6; in assay [3], 3.75. Also, the figures for the RBA ratio in assay [4], in assay [5] and in assay [6] were 730, 9.7 and 23.4, respectively.

As to `C[C@@H]1CC2=CC(=O)CC[C@@H]2C2CC[C@@]3(C)C(C[C@H](F)[C@]3(C)O)C21` (some centres not stated), the relative binding affinity (RBA) was determined as 0.08 in assay [1], 3 in assay [2] and 1.3 in assay [3]. Also, the RBA ratio in assay [4] came to 385; in assay [5] it was 23.7; in assay [6], 10.3.

For `C[C@@H]1CC2=CC(=O)CC[C@@H]2C2CC[C@@]3(C)C(C[C@@H](F)[C@@H]3O)C21` (some centres not stated), the figures for the relative binding affinity (RBA) in assay [1], in assay [2] and in assay [3] were 0.21, 5.7 and 4.01, respectively. Further, the RBA ratio in assay [4] came out at 104; in assay [5], 5.5; in assay [6] it was 3.8.

In the case of `C[C@@H]1CC2=CC(=O)CC[C@@H]2C2CC[C@@]3(C)C(CC[C@@H]3O)C21` (some centres not stated), the relative binding affinity (RBA) was 0.74 in assay [1], 3.7 in assay [2] and 28.7 in assay [3]. Moreover, the values for the RBA ratio in assay [4], in assay [5] and in assay [6] were 210, 5.4 and 42.1, respectively.

On to `C[C@]1(O)CC[C@H]2[C@@H]3CCC4=CC(=O)CCC4=C3C=C[C@@]21C`, for which the relative binding affinity (RBA) in assay [1] amounted to 25.4; in assay [2], 43.7; in assay [3], 4. In addition, the figures for the RBA ratio in assay [4], in assay [5] and in assay [6] were 3.9, 25 and 2.3, respectively.

As for `C[C@]12C=CC3=C4CCC(=O)C=C4CCC3C1CC[C@@]2(O)CF` (some centres not stated), the values for the relative binding affinity (RBA) in assay [1], in assay [2] and in assay [3] were 4.5, 10.5 and 2.2, respectively. In addition, the RBA ratio in assay [4] amounted to 4.2; in assay [5] it was 8.5; in assay [6], 1.8.

For the molecule `C[C@]12CC[C@H]3[C@@H](CCC4CC(=O)CC[C@@]43C)[C@@H]1C[C@H](F)[C@@H]2O` (some centres not stated), the relative binding affinity (RBA) was 0.06 in assay [1], 0.12 in assay [2] and 385 in assay [3]. Further, the figures for the RBA ratio in assay [4], in assay [5] and in assay [6] were 689, 0.16 and 356, respectively.

In the case of `C[C@]12CC[C@H]3[C@@H](CCC4=CC(=O)CC[C@@H]43)[C@@H]1CC[C@@H]2O`, the relative binding affinity (RBA) worked out at 2 in assay [1], 3.1 in assay [2] and 29.9 in assay [3].

Regarding `C[C@@H]1CC2=CC(=O)CC[C@@H]2C2CC[C@@]3(C)C(C[C@@H](F)[C@]3(C)O)C21` (some centres not stated), the relative binding affinity (RBA) in assay [1] worked out at 0.37; in assay [2] it was 14.4; in assay [3] it was 3.1. Moreover, the RBA ratio in assay [4] turned out to be 101; in assay [5] it was 12; in assay [6], 2.6.

As to `C[C@]12CC[C@H]3[C@@H](CCC4CC(=O)CC[C@@]43C)[C@@H]1C[C@@H](F)[C@@H]2O` (some centres not stated), the relative binding affinity (RBA) in assay [1] worked out at 0.05; in assay [2] it was 0.07; in assay [3], 228. Moreover, the RBA ratio in assay [4] turned out to be 75.5; in assay [5], 0.02; in assay [6], 56.1.
